Active and inactive are the calls of the source. The rule behind the calls is not given here.
Columns and labels:
MDBK = assay: Inhibition of cytosolic alpha-mannosidase in MDBK cells assessed as Man5GlcNAc1 formation at 1 mM after 24 hrs by HPLC analysis; format: cell-based; settings: Bos taurus
Summary of the method: (§1)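 MDBK cells were treated with azepanes alongside untreated cells and a swainsonine control (1 mM, 24 h). Free oligosaccharides (FOS) were labelled with 2-AA and profiled by fluorescence HPLC. Mannosylated species were compared: Man3GlcNAc2 and Man5-8GlcNAc2 indicate lysosomal activity, and Man5GlcNAc1 indicates cytosolic mannosidase activity.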

Prunus dulcis = assay: Inhibition of almond beta-glucosidase at 1000 uM
Summary of the method: (§2)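 Commercial glycosidases were tested with a single inhibitor level of 1000 μM, and percent inhibition was recorded. "NI" means less than 50% inhibition at that concentration.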

[1] = Inhibition of jack beans alpha-mannosidase; parameters: species or system Canavalia ensiformis
[2] = molecular target: T1, Glucosylceramidase (Bos taurus) (UniProt Q2KHZ8); assay: Inhibition of bovine liver beta-glucosidase at 1000 uM; summary of the method: as §2
T1 sequence (whole entry): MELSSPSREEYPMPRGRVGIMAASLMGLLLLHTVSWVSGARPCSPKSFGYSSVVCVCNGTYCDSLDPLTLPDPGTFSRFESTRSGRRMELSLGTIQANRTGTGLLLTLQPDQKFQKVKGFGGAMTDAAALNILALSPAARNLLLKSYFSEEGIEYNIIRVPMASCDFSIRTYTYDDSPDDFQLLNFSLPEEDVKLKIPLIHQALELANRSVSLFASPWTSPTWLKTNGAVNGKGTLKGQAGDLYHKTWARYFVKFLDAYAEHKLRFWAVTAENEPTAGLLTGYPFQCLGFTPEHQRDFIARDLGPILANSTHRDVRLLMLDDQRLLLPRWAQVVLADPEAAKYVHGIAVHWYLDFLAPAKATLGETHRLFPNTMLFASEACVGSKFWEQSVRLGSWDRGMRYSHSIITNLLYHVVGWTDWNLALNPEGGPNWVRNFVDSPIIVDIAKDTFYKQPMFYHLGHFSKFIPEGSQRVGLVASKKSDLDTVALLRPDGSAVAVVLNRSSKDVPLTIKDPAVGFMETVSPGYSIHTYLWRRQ

[3] = molecular target: T2, Lysosomal alpha-mannosidase (Bos taurus) (UniProt Q29451); assay: Inhibition of lysosomal alpha-mannosidase in MDBK cells assessed as Man5-8GlcNAc2FOS formation at 1 mM after 24 hrs by HPLC analysis; format: cell-based; summary of the method: as §1
T2 sequence (whole entry): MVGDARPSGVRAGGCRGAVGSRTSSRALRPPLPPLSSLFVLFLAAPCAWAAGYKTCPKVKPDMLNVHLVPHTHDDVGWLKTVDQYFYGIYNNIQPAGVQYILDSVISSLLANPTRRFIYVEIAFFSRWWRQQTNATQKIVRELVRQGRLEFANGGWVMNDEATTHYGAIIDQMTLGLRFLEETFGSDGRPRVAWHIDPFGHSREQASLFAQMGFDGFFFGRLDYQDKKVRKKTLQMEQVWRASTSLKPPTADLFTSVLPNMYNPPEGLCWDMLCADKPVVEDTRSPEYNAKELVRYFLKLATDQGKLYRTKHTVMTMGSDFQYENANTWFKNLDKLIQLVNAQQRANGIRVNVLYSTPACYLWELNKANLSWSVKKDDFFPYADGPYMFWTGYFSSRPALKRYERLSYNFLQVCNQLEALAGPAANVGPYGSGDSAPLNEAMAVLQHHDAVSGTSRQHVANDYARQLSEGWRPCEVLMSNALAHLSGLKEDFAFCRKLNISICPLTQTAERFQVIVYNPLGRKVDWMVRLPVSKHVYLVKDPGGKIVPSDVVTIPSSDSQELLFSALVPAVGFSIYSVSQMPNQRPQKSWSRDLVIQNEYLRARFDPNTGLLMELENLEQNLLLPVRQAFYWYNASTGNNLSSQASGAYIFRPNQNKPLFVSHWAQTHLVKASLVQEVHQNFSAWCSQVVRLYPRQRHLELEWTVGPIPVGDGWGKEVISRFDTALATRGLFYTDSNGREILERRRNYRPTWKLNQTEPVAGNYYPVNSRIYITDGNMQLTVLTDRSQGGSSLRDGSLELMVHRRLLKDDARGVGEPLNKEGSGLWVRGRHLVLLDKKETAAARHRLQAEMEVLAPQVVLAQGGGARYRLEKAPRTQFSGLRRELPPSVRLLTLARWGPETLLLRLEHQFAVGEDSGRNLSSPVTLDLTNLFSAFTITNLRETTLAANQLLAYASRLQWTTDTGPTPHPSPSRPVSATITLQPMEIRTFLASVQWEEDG

Helix pomatia = assay: Inhibition of snail beta-mannosidase at 1000 uM; summary of the method: as §2
[4] = molecular target: T3, Tissue alpha-L-fucosidase (Bos taurus, UniProt Q2KIM0); assay: Inhibition of bovine kidney alpha-L-fucosidase
T3 sequence (Q2KIM0 whole entry): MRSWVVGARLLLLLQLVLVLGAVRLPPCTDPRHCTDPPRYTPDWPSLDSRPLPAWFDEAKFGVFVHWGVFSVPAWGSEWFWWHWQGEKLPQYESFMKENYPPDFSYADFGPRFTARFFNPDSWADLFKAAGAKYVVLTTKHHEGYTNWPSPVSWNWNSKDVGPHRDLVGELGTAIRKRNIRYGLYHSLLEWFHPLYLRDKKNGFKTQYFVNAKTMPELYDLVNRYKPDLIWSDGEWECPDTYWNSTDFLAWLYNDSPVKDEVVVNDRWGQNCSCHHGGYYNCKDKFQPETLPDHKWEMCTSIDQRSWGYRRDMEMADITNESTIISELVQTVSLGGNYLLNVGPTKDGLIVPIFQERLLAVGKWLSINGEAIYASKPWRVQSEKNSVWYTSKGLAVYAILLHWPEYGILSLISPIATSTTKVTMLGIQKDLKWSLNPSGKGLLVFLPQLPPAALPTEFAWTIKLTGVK

[5] = molecular target: T4, Beta-glucuronidase (Bos taurus) (UniProt A3KMY8); assay: Inhibition of bovine liver beta glucuronidase at 1000 uM; summary of the method: as §2
T4 sequence (whole entry): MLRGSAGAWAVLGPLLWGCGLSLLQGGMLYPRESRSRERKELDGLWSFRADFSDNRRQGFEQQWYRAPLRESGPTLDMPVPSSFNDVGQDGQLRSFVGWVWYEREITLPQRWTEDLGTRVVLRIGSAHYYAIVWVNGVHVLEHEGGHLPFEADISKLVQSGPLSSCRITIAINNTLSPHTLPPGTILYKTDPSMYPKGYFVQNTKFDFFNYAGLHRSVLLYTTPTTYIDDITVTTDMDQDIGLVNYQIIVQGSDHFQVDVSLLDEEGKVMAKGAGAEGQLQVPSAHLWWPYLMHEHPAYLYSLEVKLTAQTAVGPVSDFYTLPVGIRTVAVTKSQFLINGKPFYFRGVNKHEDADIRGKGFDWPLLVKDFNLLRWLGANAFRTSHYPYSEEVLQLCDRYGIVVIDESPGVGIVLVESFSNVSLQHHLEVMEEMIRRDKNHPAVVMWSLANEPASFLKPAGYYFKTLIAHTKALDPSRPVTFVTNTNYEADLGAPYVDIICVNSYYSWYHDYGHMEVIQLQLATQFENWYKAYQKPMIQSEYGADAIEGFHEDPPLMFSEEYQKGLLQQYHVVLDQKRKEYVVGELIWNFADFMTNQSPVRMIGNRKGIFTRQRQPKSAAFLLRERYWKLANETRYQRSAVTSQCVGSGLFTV

Penicillium decumbens = assay: Inhibition of Penicillium decumbens alpha-L-rhamnosidase at 1000 uM; summary of the method: as §2
Aspergillus niger = assay: Inhibition of Aspergillus niger amyloglucosidase at 1000 uM; summary of the method: as §2
Beta-galactosidase = molecular target: T5, Beta-galactosidase (Bos taurus, UniProt Q58D55); assay: Inhibition of bovine liver beta-galactosidase
T5 sequence (Q58D55 whole entry): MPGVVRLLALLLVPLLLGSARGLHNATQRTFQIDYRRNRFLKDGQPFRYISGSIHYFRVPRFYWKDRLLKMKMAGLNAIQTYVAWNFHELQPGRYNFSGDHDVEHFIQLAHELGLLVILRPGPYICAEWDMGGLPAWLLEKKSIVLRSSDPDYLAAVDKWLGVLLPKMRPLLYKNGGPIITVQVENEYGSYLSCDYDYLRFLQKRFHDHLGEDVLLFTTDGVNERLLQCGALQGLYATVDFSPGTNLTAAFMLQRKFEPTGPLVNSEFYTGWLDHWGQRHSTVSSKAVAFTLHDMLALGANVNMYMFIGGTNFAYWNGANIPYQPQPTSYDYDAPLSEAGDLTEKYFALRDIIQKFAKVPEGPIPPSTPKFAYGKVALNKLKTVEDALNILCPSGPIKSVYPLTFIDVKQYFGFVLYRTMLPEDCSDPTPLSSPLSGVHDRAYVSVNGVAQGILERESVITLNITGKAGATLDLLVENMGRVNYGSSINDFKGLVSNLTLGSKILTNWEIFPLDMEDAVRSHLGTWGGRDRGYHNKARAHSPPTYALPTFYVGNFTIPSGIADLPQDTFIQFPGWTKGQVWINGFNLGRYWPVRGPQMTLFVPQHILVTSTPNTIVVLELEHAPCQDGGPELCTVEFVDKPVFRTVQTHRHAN

[6] = molecular target: Oligo-1,6-glucosidase IMA1 (Saccharomyces cerevisiae S288c) (UniProt P53051); assay: Inhibition of yeast alpha-glucosidase at 1000 uM; summary of the method: as §2
[7] = molecular target: T6, Uncharacterized protein (Sus scrofa) (UniProt I3LIR5); assay: Inhibition of pig kidney trehalase at 1000 uM; summary of the method: as §2
T6 sequence (whole entry): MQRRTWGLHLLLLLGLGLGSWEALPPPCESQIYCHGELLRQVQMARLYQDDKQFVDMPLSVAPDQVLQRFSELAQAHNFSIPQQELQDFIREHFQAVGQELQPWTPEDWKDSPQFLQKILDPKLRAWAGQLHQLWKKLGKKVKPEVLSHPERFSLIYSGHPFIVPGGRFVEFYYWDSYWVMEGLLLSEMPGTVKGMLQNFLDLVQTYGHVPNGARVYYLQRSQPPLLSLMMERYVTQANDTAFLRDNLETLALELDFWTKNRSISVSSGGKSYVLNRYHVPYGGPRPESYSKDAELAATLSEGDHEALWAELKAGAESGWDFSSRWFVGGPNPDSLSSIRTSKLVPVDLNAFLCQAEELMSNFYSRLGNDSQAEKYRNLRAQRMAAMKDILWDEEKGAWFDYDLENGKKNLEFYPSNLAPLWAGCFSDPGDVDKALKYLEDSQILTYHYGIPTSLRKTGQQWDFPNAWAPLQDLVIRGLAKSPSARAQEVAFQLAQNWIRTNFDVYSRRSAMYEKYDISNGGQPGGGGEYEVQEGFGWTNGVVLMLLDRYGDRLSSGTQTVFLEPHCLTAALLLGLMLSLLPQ

Coffea = assay: Inhibition of coffee beans alpha-galactosidase at 1000 uM; summary of the method: as §2
[8] = molecular target: Probable alpha-glucosidase Os06g0675700 (Oryza sativa Japonica Group, UniProt Q653V7); assay: Inhibition of rice alpha-glucosidase
Canavalia ensiformis = assay: Inhibition of jack beans alpha-mannosidase at 1000 uM; summary of the method: as §2
[9] = molecular target: Probable alpha-glucosidase Os06g0675700 (Oryza sativa Japonica Group) (UniProt Q653V7); assay: Inhibition of rice alpha-glucosidase at 1000 uM; summary of the method: as §2
[10] = molecular target: T7, Tissue alpha-L-fucosidase (Bos taurus) (UniProt Q2KIM0); assay: Inhibition of bovine kidney alpha-L-fucosidase at 1000 uM; summary of the method: as §2
T7 sequence (whole entry): T3 sequence (Q2KIM0 whole entry)

Beta-glucuronidase = molecular target: T8, Beta-glucuronidase (Bos taurus, UniProt A3KMY8); assay: Inhibition of bovine liver beta glucuronidase
T8 sequence (A3KMY8 whole entry): T4 sequence (whole entry)

[11] = Inhibition of almond beta-glucosidase; parameters: species or system Prunus dulcis
[12] = Inhibition of coffee beans alpha-galactosidase; parameters: species or system Coffea
[13] = molecular target: T2, Lysosomal alpha-mannosidase (Bos taurus); assay: Inhibition of lysosomal alpha-mannosidase in MDBK cells assessed as Man5-8GlcNAc2FOS formation at 0.1 to 1 mM after 24 hrs by HPLC analysis; format: cell-based; summary of the method: as §1
[14] = molecular target: Oligo-1,6-glucosidase IMA1 (Saccharomyces cerevisiae S288c, UniProt P53051); assay: Inhibition of yeast alpha-glucosidase
Oligo-1,6-glucosidase IMA1, sequence (P53051 whole entry): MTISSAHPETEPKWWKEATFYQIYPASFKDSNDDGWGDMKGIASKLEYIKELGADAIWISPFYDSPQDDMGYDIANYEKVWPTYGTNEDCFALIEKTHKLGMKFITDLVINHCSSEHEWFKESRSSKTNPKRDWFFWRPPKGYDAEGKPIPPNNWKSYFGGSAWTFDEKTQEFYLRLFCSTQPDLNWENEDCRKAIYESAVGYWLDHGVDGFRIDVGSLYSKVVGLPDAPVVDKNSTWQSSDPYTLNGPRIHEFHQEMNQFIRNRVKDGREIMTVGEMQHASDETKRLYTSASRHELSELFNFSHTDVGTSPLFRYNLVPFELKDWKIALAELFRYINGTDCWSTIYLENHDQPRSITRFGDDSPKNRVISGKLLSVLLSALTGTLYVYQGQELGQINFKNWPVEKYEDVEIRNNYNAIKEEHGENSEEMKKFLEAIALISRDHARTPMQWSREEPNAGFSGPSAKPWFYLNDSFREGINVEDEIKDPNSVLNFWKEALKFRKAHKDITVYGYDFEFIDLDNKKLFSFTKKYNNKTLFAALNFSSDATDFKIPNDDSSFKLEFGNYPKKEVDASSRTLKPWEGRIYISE

Oligo-1,6-glucosidase IMA1 (Saccharomyces cerevisiae S288c), sequence (P53051 whole entry): as above
Probable alpha-glucosidase Os06g0675700 (Oryza sativa Japonica Group), sequence (Q653V7 whole entry): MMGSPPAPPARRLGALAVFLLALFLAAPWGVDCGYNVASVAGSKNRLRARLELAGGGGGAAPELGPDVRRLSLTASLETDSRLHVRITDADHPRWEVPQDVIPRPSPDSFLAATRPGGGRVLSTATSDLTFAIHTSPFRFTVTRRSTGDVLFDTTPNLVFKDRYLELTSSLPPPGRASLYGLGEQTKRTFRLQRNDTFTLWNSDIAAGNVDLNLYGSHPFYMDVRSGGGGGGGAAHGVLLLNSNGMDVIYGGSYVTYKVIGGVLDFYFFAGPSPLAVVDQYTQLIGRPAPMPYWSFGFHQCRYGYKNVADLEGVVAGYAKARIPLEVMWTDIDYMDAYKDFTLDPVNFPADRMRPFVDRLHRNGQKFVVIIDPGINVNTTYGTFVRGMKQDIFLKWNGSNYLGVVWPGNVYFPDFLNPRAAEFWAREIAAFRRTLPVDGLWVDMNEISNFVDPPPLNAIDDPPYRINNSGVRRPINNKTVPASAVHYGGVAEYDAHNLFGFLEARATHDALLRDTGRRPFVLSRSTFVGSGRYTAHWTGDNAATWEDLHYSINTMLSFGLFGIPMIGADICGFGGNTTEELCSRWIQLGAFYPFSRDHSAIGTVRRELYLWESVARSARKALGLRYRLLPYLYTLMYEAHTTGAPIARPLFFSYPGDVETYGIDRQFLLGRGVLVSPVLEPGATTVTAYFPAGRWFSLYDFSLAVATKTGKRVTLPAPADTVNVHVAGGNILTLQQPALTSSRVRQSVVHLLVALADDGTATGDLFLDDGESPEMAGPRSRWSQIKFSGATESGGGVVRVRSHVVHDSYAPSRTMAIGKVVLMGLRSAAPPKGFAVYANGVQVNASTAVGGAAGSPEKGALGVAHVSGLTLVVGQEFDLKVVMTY
Probable alpha-glucosidase Os06g0675700, sequence (Q653V7 whole entry): as above

C[C@H]1CNC[C@@H](O)[C@@H](O)[C@@H]1O
inhibition (MDBK): Active
inhibition (Prunus dulcis): 29.4%
IC50 [1]: 335 µM
inhibition [2]: 49.2%
inhibition [3]: Active
inhibition (Helix pomatia): 4.3%
IC50 [4]: 181 µM
inhibition [5]: 0%
inhibition (Penicillium decumbens): 6.8%
inhibition (Aspergillus niger): 0%
IC50 (Beta-galactosidase): 876 µM
inhibition [6]: 0%
inhibition [7]: 22.2%
inhibition (Coffea): 37.6%
IC50 [8]: 226 µM

OC[C@H]1CNC[C@@H](O)[C@@H](O)[C@@H]1O
inhibition (Prunus dulcis): 41.4%
inhibition (Canavalia ensiformis): 23%
inhibition [3]: Active
inhibition (Helix pomatia): 0%
inhibition [5]: 0%
inhibition (Penicillium decumbens): 0.9%
inhibition [9]: 0%
inhibition (Aspergillus niger): 14.2%
IC50 (Beta-galactosidase): 442 µM
inhibition [10]: 15.8%
inhibition [6]: 18.9%
inhibition [7]: 16.6%
inhibition (Coffea): 16.8%

OC[C@@H]1CNC[C@@H](O)[C@@H](O)[C@@H]1O
IC50 (Beta-glucuronidase): 594 µM
IC50 [11]: 157 µM
IC50 [1]: 812 µM
IC50 [12]: 65 µM
inhibition [13]: inactive
inhibition (Helix pomatia): 0%
IC50 [14]: 71 µM
inhibition (Penicillium decumbens): 1.5%
inhibition [9]: 14.7%
inhibition (Aspergillus niger): 0.3%
IC50 (Beta-galactosidase): 420 µM
inhibition [10]: 25%
inhibition [7]: 17.2%

C[C@@H]1CNC[C@@H](O)[C@@H](O)[C@@H]1O
IC50 (Beta-glucuronidase): 139 µM
IC50 [11]: 14 µM
IC50 [1]: 101 µM
IC50 [12]: 14 µM
inhibition [13]: inactive
inhibition (Helix pomatia): 0.4%
IC50 [4]: 64 µM
inhibition (Penicillium decumbens): 20.6%
inhibition (Aspergillus niger): 6.9%
IC50 (Beta-galactosidase): 198 µM
inhibition [6]: 37.8%
inhibition [7]: 39.9%
IC50 [8]: 12 µM
